Data: ChEMBL document CHEMBL3272210, “Effect of the solvent-dependent conformational system of hydroxyureas on predicted vs. observed log P” (J Med Chem, 1977)

Tests used:
[1] = test system: L1210; test: Antitumor activity against mouse L1210 cells xenografted in host assessed as growth inhibition treated ip for 9 days; type: functional
[2] = species: Rattus norvegicus; test: Inhibition of rat hepatoma ribonucleotide reductase using ATP and Me2SO solvent relative to hydroxyurea
[3] = species: Rattus norvegicus; test: Inhibition of rat hepatoma ribonucleotide reductase using ATP relative to hydroxyurea
In short: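 Same 32P-CDP reduction assay, 30 min, 37 °C, ATP 2.1 mM, aqueous inhibitor. Each determination includes hydroxyurea as positive control. ID50 (four levels, two trials each) is divided relative to that run's hydroxyurea ID50, and ratios are averaged across determinations.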

[4] = species: Rattus norvegicus; test: Inhibition of rat hepatoma ribonucleotide reductase using ATP and Me2SO solvent
In short: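 Rat Novikoff ascites hepatoma reductase, partially purified, assayed in 8.3 mM phosphate pH 7, 2.1 mM ATP, 4.2 mM MgAc2, 0.04 mM ferrous ammonium sulfate, 6.3 mM DTT, 1.0 μM thioredoxin, 0.17 mM 32P-CDP. Inhibitor is predissolved in DMSO and diluted to 1% DMSO final, then added on ice before enzyme, followed by 30 min at 37 °C. Dowex-50 readout. ID50 extrapolated from four concentrations tested in duplicate.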

[5] = Octanol-water partition coefficient, log P of the compound after 72 hrs; type: physicochemical
In short: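 Known amounts (100 mg, 500 mg, 1.0 g) are shaken in equal volumes of 1-octanol and water pH 7.4 for 72 h, the optimal time. The aqueous layer is lyophilized, and the recovered compound is weighed and purity-checked. Values were cross-checked by colorimetry or UV for some compounds.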

[6] = species: Rattus norvegicus; test: Inhibition of rat hepatoma ribonucleotide reductase using ATP
In short: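 Partially purified rat Novikoff ascites hepatoma reductase (~0.2 mg) in pH 7 phosphate (8.3 mM) with 2.1 mM ATP, 4.2 mM MgAc2, Fe2+ (0.04 mM), 6.3 mM DTT, 1.0 μM rat thioredoxin and 0.17 mM 32P-CDP. Aqueous inhibitor is present before enzyme is added on ice, then 37 °C for 30 min. Perchloric acid stop, Dowex-50 product separation. Four concentrations, duplicate trials, ID50 by graphing/extrapolation.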

Row | SMILES | T/C [1] [%] | Ratio [2] | Ratio [3] | ID50 [4] [µM] | logP at 72 h [5] | ID50 [6] [µM]
1 | CCCNC(=O)NO | 146 | 3.8 | 3.8 | 340 | 0.22 | 340
2 | NC(=O)NO [HYDROXYUREA] | 291 | – | 1 | – | -1.27 | 110
3 | CCNC(=O)NO | 137 | – | – | – | -0.76 | –
4 | CCCCNC(=O)NO | – | – | 6.8 | 750 | 0.32 | –
5 | O=C(NO)Nc1ccccc1 | – | – | – | – | 0.41 | –
6 | CCN(O)C(N)=O | 168 | – | 1.5 | – | -0.1 | 170
7 | CC(C)NC(=O)NO | <125 | – | 19 | – | 0.2 | 800
8 | O=C(NO)Nc1ccc(Cl)cc1 | – | – | – | – | 1.39 | –
9 | CC(C)(C)NC(=O)NO | – | – | 9.5 | 400 | 0.5 | –
10 | CN(O)C(N)=O | 162 | – | 0.9 | – | -0.46 | 100
